Experimental data published in ChEMBL document CHEMBL1800053, “Concise synthesis and antiangiogenic activity of artemisinin-glycolipid hybrids on chorioallantoic membranes” (Bioorg Med Chem Lett, 2010).

What was measured:
[1] = Embryotoxicity in fertilized chicken embryo at 2.5 nmol/egg; format: toxicity, Gallus gallus
Gallus gallus = organism: Gallus gallus; test: Antiangiogenesis activity against fertilized chicken egg chorioallantoic membrane assessed as inhibition of neovascularization at 2.5 nmol/egg by CAM vessel development assay relative to control; format: functional, tissue-based
Method in brief: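 Fertilized chicken eggs incubated at 37 °C, 80–90% relative humidity. Day 3: window opened after removing 2 ml albumin. Day 5: sample loaded on a quarter-size coverslip placed on the CAM of each embryo, 2.5 nmol/egg. Scored as positive eggs out of 10 tested, graded inhibition effect, and % inhibition of vessel development relative to control.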

Compound	Activity [1]	inhibition (Gallus gallus) [%]
C[C@H]1[C@@H](CCCOC(=O)CCCC[C@H](C)O[C@@H]2O[C@@H](C)[C@H](OC(=O)c3ccccc3)C[C@H]2OC(=O)c2ccccc2)O[C@@H]2O[C@@]3(C)CC[C@H]4[C@H](C)CC[C@@H]1[C@@]24OO3	Non-toxic	80
C[C@H]1[C@@H](CCOC(=O)CCCC[C@H](C)O[C@@H]2O[C@@H](C)[C@H](OC(=O)c3ccccc3)C[C@H]2OC(=O)c2ccccc2)O[C@@H]2O[C@@]3(C)CC[C@H]4[C@H](C)CC[C@@H]1[C@@]24OO3	Toxic	60
C[C@H]1[C@@H](CCCOC(=O)CCCC[C@H](C)O[C@@H]2O[C@@H](C)[C@H](O)C[C@H]2O)O[C@@H]2O[C@@]3(C)CC[C@H]4[C@H](C)CC[C@@H]1[C@@]24OO3	Toxic	60
C[C@H]1[C@@H](CC(=O)OCCCCC[C@@H](C)O[C@@H]2O[C@@H](C)[C@H](O)C[C@H]2O)O[C@@H]2O[C@@]3(C)CC[C@H]4[C@H](C)CC[C@@H]1[C@@]24OO3	Non-toxic	100
C[C@H]1[C@@H](CCOC(=O)CCCC[C@H](C)O[C@@H]2O[C@@H](C)[C@H](O)C[C@H]2O)O[C@@H]2O[C@@]3(C)CC[C@H]4[C@H](C)CC[C@@H]1[C@@]24OO3	Toxic	60
O=C1CC[C@H](N2C(=O)c3ccccc3C2=O)C(=O)N1	Toxic	40
C[C@H]1[C@@H](CC(=O)O[C@@H]2C[C@@H](O)[C@H](C)O[C@H]2O[C@H](C)CCCCCO)O[C@@H]2O[C@@]3(C)CC[C@H]4[C@H](C)CC[C@@H]1[C@@]24OO3	Non-toxic	50
C=CCCCC[C@@H](C)O[C@@H]1O[C@@H](C)[C@H](O)C[C@H]1OC(=O)C[C@H]1O[C@@H]2O[C@@]3(C)CC[C@H]4[C@H](C)CC[C@@H]([C@H]1C)[C@@]24OO3	50%	50
C[C@H]1[C@@H](CC(=O)OCCCCC[C@@H](C)O[C@@H]2O[C@@H](C)[C@H](OCc3ccccc3)C[C@H]2OCc2ccccc2)O[C@@H]2O[C@@]3(C)CC[C@H]4[C@H](C)CC[C@@H]1[C@@]24OO3	Toxic	50
C[C@H]1[C@@H](OC(=O)CCCC[C@H](C)O[C@@H]2O[C@@H](C)[C@H](OC(=O)c3ccccc3)C[C@H]2OC(=O)c2ccccc2)O[C@@H]2O[C@@]3(C)CC[C@H]4[C@H](C)CC[C@@H]1[C@@]24OO3	Toxic	10
C=CCCCC[C@@H](C)O[C@@H]1O[C@@H](C)[C@H](OC(=O)C[C@H]2O[C@@H]3O[C@@]4(C)CC[C@H]5[C@H](C)CC[C@@H]([C@H]2C)[C@@]35OO4)C[C@H]1O	Toxic	70
CO[C@@H]1[C@H](OC(=O)/C=C/C=C/C=C/C=C/C(=O)O)CC[C@]2(CO2)[C@H]1[C@@]1(C)O[C@@H]1CC=C(C)C [FUMAGILLIN]	Toxic	40
C[C@H]1[C@@H](OC(=O)CCCC[C@H](C)O[C@@H]2O[C@@H](C)[C@H](O)C[C@H]2O)O[C@@H]2O[C@@]3(C)CC[C@H]4[C@H](C)CC[C@@H]1[C@@]24OO3	Toxic	50
C[C@H](CCCCC(=O)O)O[C@@H]1O[C@@H](C)[C@H](O)C[C@H]1O [DAUMONE]	Non-toxic	70
C[C@@H]1CC[C@H]2[C@@H](C)C(=O)O[C@@H]3O[C@@]4(C)CC[C@@H]1[C@]32OO4 [ARTEMISININ]	Non-toxic	30
